High-throughput results from PubChem BioAssay.
Sampled rows, rich in hits. Any-hit rate of the full collection: about 1.5%.
RAD52 inh: inhibitors of human RAD52 DNA annealing; actives 0.46% (n = 360,000); P43351; recombinant RAD52 DNA annealing, FRET fluorescence; AID 651710; inhibition, % at 18.7 µM;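 active = every replicate showing at least 50% inhibition; inconclusive = mean inhibition at least 50% but not in every replicate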
Target sequence (P43351 whole entry, looked up): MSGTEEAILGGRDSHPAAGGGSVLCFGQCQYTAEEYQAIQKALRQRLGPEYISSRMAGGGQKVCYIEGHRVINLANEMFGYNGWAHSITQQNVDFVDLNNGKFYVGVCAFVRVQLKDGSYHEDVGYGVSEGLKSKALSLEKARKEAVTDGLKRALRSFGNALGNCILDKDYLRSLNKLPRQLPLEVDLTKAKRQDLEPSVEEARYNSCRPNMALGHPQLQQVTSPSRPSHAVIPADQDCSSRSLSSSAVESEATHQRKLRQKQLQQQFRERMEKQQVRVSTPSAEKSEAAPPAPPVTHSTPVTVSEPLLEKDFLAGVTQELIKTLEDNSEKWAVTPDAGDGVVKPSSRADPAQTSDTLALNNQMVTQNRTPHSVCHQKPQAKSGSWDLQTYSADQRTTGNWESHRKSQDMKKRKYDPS
MLL AF4-AF9 inh: blocks AF4 peptide binding to human AF9; actives 0.47% (n = 350,000); P42568; AlphaScreen, biotin-AF4 peptide binding to FLAG-AF9; inhibition, % at 10 µM;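 active = every replicate reaching a set inhibition limit, whatever the replicate mean, cut at about 25% in these data; inconclusive = mean inhibition reaches that limit but some replicates miss it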;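 note: 0% = plate neutral control median and 100% = total signal loss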
S100A4 MyoIIA: blocks human S100A4 binding to myosin IIA peptide | inhibition, % at 10.7 µM | actives 0.14% (n = 360,000) | S100A4/TAMRA-MyoIIA peptide fluorescence polarization;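 active = mean inhibition of at least 70% across replicates, with every replicate also reaching that level; inconclusive = mean inhibition reaches 70% but some replicates fall short; inactive = mean inhibition below 70%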
Target sequence (P26447 whole entry, looked up): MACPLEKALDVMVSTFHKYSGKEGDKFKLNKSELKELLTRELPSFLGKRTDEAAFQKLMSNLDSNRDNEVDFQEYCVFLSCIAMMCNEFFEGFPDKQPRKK
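System – human S100A4 monomer protein, biochemical binding assay · Buffer or medium – Calcium-containing HEPES buffer, pH 7.2 · Timing – 5 min between mix addition and reading · Also added – TAMRA-labelled myosin IIA heavy-chain peptide probe, 5 nM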
GSIS activator: GLuc luminescence reporter in INS-1E cells, primary screen for activators of glucose-dependent secretion of insulin; INS-1E GLuc reporter insulin secretion, 2-3 h; actives 0.61% (n = 370,000); activation, % at 16.6 µM; AID 743287;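 active = lowest replicate activation of at least 40%, so every replicate reaches that level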;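 note: 0% = median of neutral control wells and 100% = median of IBMX positive control wells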
ERAP1 inh: inhibitors of human ERAP1 aminopeptidase; AID 652197; Q9NZ08; recombinant ERAP1, Leu-AMC fluorescence, 60 min; inhibition, % at 10.7 µM; actives 0.15% (n = 340,000);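 active = mean replicate inhibition of at least 30%, or all replicates individually reaching that 30% level; inactive = mean below 30% and not every replicate reaching it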;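 note: 0% = neutral control wells and 100% = L-leucinethiol positive control wells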
AlphaScreen intf: AlphaScreen signal interference counter-screen hit. shares compounds with MLL AF4-AF9 inh. AID 720494. AC50, µM (top dose mostly 12 µM), for inactives: at the top dose activity change, negative = inhibition. actives 45% (n = 530). signal luminescence; cut-off not given, nearly all actives have AC50 up to about 14 µM
DNA binder FP: DNA binding artifact in RAD52 counter-screen; shares compounds with RAD52 inh; Salmon sperm DNA/acridine orange FP displacement; AC50, µM; actives 8% (n = 1,000); AID 652128;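 active = fitted half-maximal concentration for signal loss at or below twice the highest dose tested, in every separate run, actives reach about 64 µM in these data; inconclusive = runs disagree, or flat partial signal loss, or poor fit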
* hit, by the source's call; i = inactive; ? = inconclusive; . = no result shown; ! = not active in a repeat.

SMILES	RAD52 inh	MLL AF4-AF9 inh	S100A4 MyoIIA	GSIS activator	ERAP1 inh	DNA binder FP	others
CCN(CC)CCNC(=S)Nc1ccc2nc(N3CCN(CC)CC3)cc(C)c2c1	93*	11	-12	48*	0	i
COc1ccc2c3c(n(C)c2c1)[C@@H](CO)N(C(=O)CN(C)C)CC31CN(Cc2cccnc2)C1	.	.	.	5	.	.
c1ccc2c(Nc3ccc4c(c3)OCCO4)c3c(nc2c1)CCCC3	21	24	0	11	0	.	AlphaScreen intf=-29%
Cc1cccn2c(=O)c3cc(C(N)=S)c(=N)n(CCCN4CCOCC4)c3nc12	86*	1	10	67	.	i
N=c1c(C(=O)NCCN2CCOCC2)cc2c(=O)n3ccccc3nc2n1CCCN1CCOCC1	77*	0	3	0	37*	i
Oc1ccc(C2CNCCc3c2cc(O)c(O)c3Cl)cc1 (stereo not given)	52*!	6	3	1	-2	i
CNC[C@H]1Oc2ccccc2C(=O)N(C)C[C@H]1C	.	.	.	1	.	.
COc1cc(/C=C/c2cc[n+](C)cc2)ccc1OCC(=O)Nc1ccc(Cl)c(Cl)c1	69*	?	-5	-24	7	i
COc1ccccc1S(=O)(=O)N[C@@H]1CC[C@H](CCNC(=O)C2CCCCC2)O[C@H]1CO	3	0	16	3	-4	.
Cc1cc(N2CCN(C3CCCCC3)CC2)n2nc(C)nc2n1	0	-1	-2	41	0	.
CC(=O)NCc1ccc(C(=O)CCl)cc1	-11	-1	-25	34	4	.
CCOc1ccc(CCN2C(=S)N([C@@H](CC(C)C)CN3CCCC3CN3C(=S)NC[C@@H]3Cc3ccc(O)cc3)C[C@@H]2Cc2ccc(O)cc2)cc1 (stereo not given in full)	79*	4	-6	1	1	i
Cn1c(C(=O)NCCCN2CCCCCC2)cc2c(=O)n(C)c3ccccc3c21	52*	9	-3	-6	.	i
O=C(NC1CCCCC1)[C@@H]1[C@@H](CO)[C@@H]2Cn3c(ccc(-c4ccccc4)c3=O)[C@H]1N2	.	.	.	1	.	.
CC1(C)N=C(N)N=C(N)N1c1ccc(CCCCc2ccccc2)cc1	85*	15	0	-28	3	i
Cc1ccc(S(=O)(=O)N2C[C@@H]3N[C@H](C2)[C@@H]3c2ccc(-c3cccc(C)c3)cc2)cc1	.	.	.	337	.	.
Cn1c(NCCN2CCCC2)nc2cc(-c3ccccc3)sc2c1=O	52*	2	-3	.	-7	i
CCOc1cccc2sc(N(CCCN(C)C)C(=O)c3ccc(S(=O)(=O)N(CC)Cc4ccccc4)cc3)nc12	65*	20	1	-45	0	i
Oc1c(CN2CCOCC2)cc(CN2CCOCC2)cc1CN1CCOCC1	4	-3	-13	-4	-1	.
CC(C)[C@H](C)NC(=O)N(C)C[C@H]1OCc2ccccc2-c2c(n(C)c3ccccc23)C(=O)N([C@H](C)CO)C[C@@H]1C	.	.	.	-24	.	.
CCC[C@@H](CN1CCC[C@H]1CN1C(N)=NC[C@H]1CC(C)C)N1C[C@@H](Cc2ccccc2)N(CCc2ccc(Cl)c(Cl)c2)C1=N	65*	33*	11	39	21	i
COc1ccc2c3c(n(C)c2c1)[C@@H](CO)N(S(=O)(=O)c1ccc(C)cc1)CC31CN(S(=O)(=O)c2ccc(C)cc2)C1	.	-1	.	-12	.	.
CC(=O)c1ccc(Nc2nc(C(N)Cc3ccc(N)cc3)cs2)cc1 (stereo not given)	87*	?	-3	-12	6	i
N#Cc1ccc(OCC(=O)N2CCN(S(=O)(=O)c3ccc(Cl)s3)CC2)cc1	-33	0	-10	-10	-2	.
CCN(CC)CC(O)c1ccc2ccc3ccc(O)cc3c2c1 (stereo not given)	72*	2	-4	-3	-1	i
SMILES	RAD52 inh	MLL AF4-AF9 inh	S100A4 MyoIIA	GSIS activator	ERAP1 inh	DNA binder FP	others
c1cncc(-c2nc(NCCCN3CCOCC3)c3c4c(sc3n2)CCC4)c1	62*	4	26	11	-1	i
CCC(C)N(C(=O)Cn1c(Cl)nc2c1c(=O)n(C)c(=O)n2C)C1CCS(=O)(=O)C1 (stereo not given)	-2	0	-4	9	-1	.
COc1ccc(-n2cc(CNCc3cccnc3)c(-c3cccc(F)c3)n2)cc1	-218	0	-8	-19	-1	.
C[C@@H]1CN([C@@H](C)CO)S(=O)(=O)c2ccc(-c3ccc(C#N)cc3)cc2O[C@H]1CN(C)C	6	-1	-4	19	-3	.
COc1ccc(-c2nn(C)c3sc(C(=O)NCCN(C)C)cc23)cc1OC	101*	3	4	6	0	i
C[C@@H]1CN([C@H](C)CO)C(=O)c2cc(NC(=O)c3ccccc3)ccc2O[C@@H](C)CCCCO[C@H]1CN(C)Cc1ccc2c(c1)OCO2	17	7	-8	-19	-1	.
Cc1c(-c2ccccc2)nc(N)c(C#N)c1-c1cccnc1	-1	.	-4	36	4	.
CCN1CCN(CCCNC(=O)c2ccc(/C=C3/Sc4ccccc4N(Cc4ccccc4F)C3=O)cc2)CC1	76*	8	1	100*	11	i
COCC(=O)Nc1ccc2c(c1)OC[C@@H](C)N(C(=O)CC1CC1)C[C@H](C)[C@H](OC)CN(C)C2=O	-6	2	-1	-6	2	.
COC(=O)C1=CN(Cc2ccc(C)cc2)C=C(C(=O)OC)C1c1cc(OC)c(OC)c(OC)c1	95*	-17	1	-2	-7	i
COc1cccc(CNC(=O)C[C@H]2C=C[C@@H](NC(=O)C3CCC3)[C@@H](CO)O2)c1	.	.	.	6	.	.
CCNS(=O)(=O)c1ccc(NC(=O)Cc2ccc(F)cc2)cc1	-8	-48	-29	-12	3	.
CCCN(CCC)CCCNC(=O)c1cc2c(-c3ccc(OC)c(OC)c3)nn(C)c2s1	90*	4	0	-9	3	i
CC(=O)N(C)C[C@H]1Oc2ccc(N(C)C)cc2C(=O)N(C)C[C@H]1C	.	.	.	15	.	.
NC(c1ccccc1)c1csc(Nc2ccc(C(=O)c3ccccc3)cc2)n1 (stereo not given)	62*	7	4	-7	8	i
CCOC(=O)c1c(C)n(-c2ccc(C)cc2)c2ccc(OCC(O)CNCCCO)cc12 (stereo not given)	83*	27*	-2	24	2	i	AlphaScreen intf=-19%
